Bioassay records: PubChem BioAssay, The Scripps Research Institute Molecular Screening Center
Tn7 DDE FP = disrupts Tn7 cyclic peptide binding to fibrin D-Dimer-E complex | P02675 | FP displacement of FITC-Tn7 peptide from fibrin DD(E); 0% = median of compound wells per plate | inhibition, % at 8.3 µM | actives 0.13% (n = 370,000);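 active = inhibition above the mean of compounds falling within the control limits plus 3 SD of them, cut at about 14% in these data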;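 also: 0% = plate median of compound wells and 100% = 10 µM Aha-Tn7 peptide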
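Assay system: Human clot-derived fibrin DD(E) complex | Buffer or medium: Tris/NaCl/CaCl2 buffer, pH 7.8 | Repeats: One replicate per compound | Benchmarks: Aha-Tn7 high control | Measure: % inhibition scaled between sample-field median and high-control FP | Schedule: 10 min plus 3 h, room temperature | Signal: Fluorescence polarization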
DDE Tn6 FP inh = DD(E)-Tn6 binding inhibition, primary FP screen; P02675; Fibrin DD(E) TRITC-Tn6 fluorescence polarization displacement; inhibition, % at 8.3 µM; actives 0.21% (n = 370,000); AID 720509;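 active = inhibition above a per-campaign cutoff: mean of compounds within control limits plus 3 SD, cut at about 15% in these data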;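 also: 0% = median of all compound wells on the plate and 100% = blocking peptide control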
ADAM17 inh = ADAM17 inhibition, QFRET primary screen | AID 720648 | P78536 | actives 0.83% (n = 370,000) | inhibition, % at 6.95 µM | recombinant ADAM17, EDANS/DABCYL FRET peptide cleavage;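 active = inhibition above the mean of compounds lying between control limits plus 3 SD, set per campaign, cut at about 8.5% in these data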;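 also: 0% = DMSO-only wells as the low control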
PLC-gamma1 inh = inhibitors of human phospholipase C gamma1; P19174; inhibition, % at 12.2 µM; purified PLC-gamma1, fluorogenic substrate, fluorescence; actives 0.84% (n = 370,000); in the data active = inhibition above about 9.5%
PLCb3 inh = PLC-beta3 (human) inhibition, primary screen; actives 0.18% (n = 370,000); inhibition, % at 12.2 µM; Q01970; Purified PLC-beta3, fluorogenic substrate, fluorescence; AID 720704;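 also: 0% = median of compound wells on plate and 100% = full blocker control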
Target sequence (Q01970 whole entry, looked up): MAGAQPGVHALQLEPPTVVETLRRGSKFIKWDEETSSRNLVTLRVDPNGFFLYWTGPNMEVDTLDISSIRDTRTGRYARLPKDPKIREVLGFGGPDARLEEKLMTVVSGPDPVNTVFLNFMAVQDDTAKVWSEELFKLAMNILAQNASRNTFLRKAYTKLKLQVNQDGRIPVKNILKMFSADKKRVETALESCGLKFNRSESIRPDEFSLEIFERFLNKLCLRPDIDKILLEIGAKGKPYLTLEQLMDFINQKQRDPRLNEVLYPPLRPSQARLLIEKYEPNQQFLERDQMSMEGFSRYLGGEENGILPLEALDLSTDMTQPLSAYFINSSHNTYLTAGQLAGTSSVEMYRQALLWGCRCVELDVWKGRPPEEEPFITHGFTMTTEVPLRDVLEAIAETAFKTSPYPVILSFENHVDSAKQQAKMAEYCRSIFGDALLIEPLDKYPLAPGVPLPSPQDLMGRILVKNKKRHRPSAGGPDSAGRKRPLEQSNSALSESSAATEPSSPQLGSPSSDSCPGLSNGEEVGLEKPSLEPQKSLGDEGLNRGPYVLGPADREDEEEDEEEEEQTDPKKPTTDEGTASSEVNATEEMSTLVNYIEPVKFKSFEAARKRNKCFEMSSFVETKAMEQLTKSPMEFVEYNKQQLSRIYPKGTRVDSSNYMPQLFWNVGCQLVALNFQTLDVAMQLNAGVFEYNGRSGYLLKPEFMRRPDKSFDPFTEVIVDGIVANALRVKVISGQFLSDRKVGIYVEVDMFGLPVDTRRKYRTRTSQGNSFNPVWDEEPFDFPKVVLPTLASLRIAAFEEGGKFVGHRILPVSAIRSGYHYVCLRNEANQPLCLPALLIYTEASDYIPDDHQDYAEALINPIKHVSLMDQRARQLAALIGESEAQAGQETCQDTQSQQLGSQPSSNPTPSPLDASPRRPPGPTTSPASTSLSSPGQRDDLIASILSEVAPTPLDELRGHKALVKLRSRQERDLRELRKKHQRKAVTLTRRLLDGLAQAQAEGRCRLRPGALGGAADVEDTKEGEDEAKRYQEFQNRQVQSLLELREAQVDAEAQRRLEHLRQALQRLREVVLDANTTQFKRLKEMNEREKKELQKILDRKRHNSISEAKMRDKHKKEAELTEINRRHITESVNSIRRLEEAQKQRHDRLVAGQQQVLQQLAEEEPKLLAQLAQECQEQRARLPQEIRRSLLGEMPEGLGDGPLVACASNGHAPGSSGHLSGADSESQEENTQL
ADAM10 inh = inhibits human ADAM10; O14672; AID 720582; actives 0.62% (n = 370,000); recombinant ADAM10, EDANS/DABCYL FRET peptide cleavage, 3 h; inhibition, % at 7 µM;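 active = inhibition above a per-campaign cutoff equal to the mean of compounds falling between control-based bounds plus 3 SD, cut at about 20% in these data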;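 also: 0% = DMSO wells while the 100% control is not disclosed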
ADAM10 confirm = human ADAM10 inhibition, confirmation. shares compounds with ADAM10 inh. AID 743208. ADAM10 QFRET peptide cleavage, EDANS fluorescence. actives 1% (n = 2,100). inhibition, % at 6.95 µM;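 active = inhibition above about 20% chosen separately for each screening run, limit read from the data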;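 also: 0% = DMSO wells and 100% = marimastat wells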
ADAM17 ctr = inhibits human ADAM17 in ADAM10 exosite counter-screen | shares compounds with ADAM10 inh | ADAM17 QFRET peptide cleavage, EDANS fluorescence | inhibition, % at 6.95 µM | actives 0.5% (n = 2,100);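 active = mean triplicate inhibition above the solvent-only control wells' mean plus 3 SD, cut at about 12% in these data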;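 also: 0% = DMSO wells and 100% = marimastat wells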
ADAM10 ctr = ADAM10 inhibition, counter-screen for ADAM17 exosite hits; shares compounds with ADAM17 inh; recombinant ADAM10, EDANS/DABCYL FRET peptide cleavage, 3 h; inhibition, % at 6.95 µM; actives 47% (n = 2,900);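 active = mean inhibition over the triplicate runs exceeds the activity threshold set in the earlier primary screen, cut at about 20% in these data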;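 also: 0% = DMSO wells and 100% = marimastat wells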
ADAM17 confirm = confirmation of inhibitors of human ADAM17; shares compounds with ADAM17 inh; recombinant ADAM17, EDANS/DABCYL QFRET peptide cleavage; inhibition, % at 6.95 µM; actives 65% (n = 2,900); AID 743257;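 active = mean inhibition across replicates above the hit cutoff set in the primary screen, cut at about 8.5% in these data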;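 also: 0% = DMSO wells and 100% = marimastat wells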
PLCg1 ctr = counter-screen for PLC-beta3 inhibitors: inhibitors of human PLC-gamma1; shares compounds with PLC-gamma1 inh; purified PLC-gamma1, fluorogenic substrate, fluorescence; inhibition, % at 12.3 µM; actives 3.1% (n = 3,300); AID 743258; in the data active = inhibition above about 9.5%
PLCb3 confirm = confirmation of human PLC-beta3 inhibitors; inhibition, % at 12.3 µM; purified PLC-beta3, fluorogenic substrate fluorescence; actives 1% (n = 3,300); shares compounds with PLC-gamma1 inh
* marks the source's active call; other numbers are inactive results; / = no result given. The list is not random: actives were taken first. Their share in the collection is about 2.3%. Rule as the data show it, unless noted: active = inhibition above about 11%; inactive = the rest.

SMILES	Tn7 DDE FP	DDE Tn6 FP inh	ADAM17 inh	PLC-gamma1 inh	PLCb3 inh	ADAM10 inh	ADAM10 confirm	ADAM17 ctr	ADAM10 ctr	ADAM17 confirm	PLCg1 ctr	PLCb3 confirm
O=C(/C=C/c1cccc([N+](=O)[O-])c1)Nn1c(-c2ccccc2F)nc2ccccc2c1=O	-8	-9	7	12*	10	24*	-2	0	/	/	-2	0
COc1ccc(CNC(=O)C2(c3ccc(Cl)cc3)CC2)cc1	-2	9	3	14*	10	21*	0	0	/	/	-6	1
COc1ccc(NC(=S)Nc2cc(-c3ccccc3)[nH]n2)cc1Cl	-7	-4	19*	12*	12*	32*	12	3	36*	22*	-1	-3
Oc1ccc(/C=N/N2CCN(c3ccccn3)CC2)cc1	4	0	-4	1	-4	-10	/	/	/	/	/	/
CC(C)(C)OC(=O)NCc1ccc(CNC(=O)c2[nH]cnc2C(=O)N[C@@H](Cc2ccccc2)C(=O)OC(C)(C)C)cc1	-6	1	14*	9.5*	8	42*	12	3	56*	27*	-3	1
COc1ccc(CSc2nnc(SCC(=O)Nc3ccccc3-c3ccccc3)s2)cc1	-1	-1	6	-2	-2	9	/	/	/	/	/	/
COC(=O)CSc1nnc(-c2cc(-c3ccccc3)n[nH]2)n1N	-7	-1	2	1	4	1	/	/	/	/	/	/
COC(=O)C1=C(C)N(Cc2cccc(C(F)(F)F)c2)C(=NCc2ccc(C(F)(F)F)cc2)NC1c1cccc(F)c1 (centres undefined)	-11	-8	9.4*	8	14*	21*	10	5	22*	12*	-6	-4
Cc1c(NS(=O)(=O)c2cc3c(cc2Br)CCN3C(=O)C2CC2)c(=O)n(-c2ccccc2)n1C	-2	8	0	1	2	-3	/	/	/	/	/	/
O=C(c1cccc(C(F)(F)F)c1)N1CC[C@H]2[C@H](CCCN2Cc2ccc(F)cc2)C1	4	3	-2	-1	4	-7	/	/	/	/	/	/
CN1CCN(c2oc(COc3ccc(-c4ccccc4)cc3)nc2C#N)CC1	-2	-3	18*	11*	6	27*	3	1	23*	14*	-9	-5
O=C1N(Cc2ccccc2)c2ccccc2C12CCCc1sc(CCc3ccccc3)nc12 (centres undefined)	0	8	0	1	3	3	/	/	/	/	/	/
CC(C)C[C@H](NC(=O)c1nc[nH]c1C(=O)NCC(=O)OC(C)(C)C)C(=O)OCc1ccccc1	-2	-6	14*	9.9*	-4	30*	3	1	36*	19*	1	-5
O=C(Cc1ccccc1)Nc1ccc(N2CCOCC2)cc1	-4	-2	-4	0	-2	-1	/	/	/	/	/	/
CN1C2=NC(c3ccc4ccccc4c3)CC(=O)N2/C(=C\c2ccccc2)C1c1ccccc1C(F)(F)F (centres undefined)	4	1	-5	-3	-3	-13	/	/	/	/	/	/
CCc1ccccc1NCC(=O)Nc1ccc(Cl)c(C(F)(F)F)c1	-4	-5	17*	12*	8	35*	6	3	40*	19*	-1	1
CCN(CC(=O)NC1CCS(=O)(=O)C1)C(=O)COc1ccccc1-c1ccccc1 (centres undefined)	-2	-2	-2	1	2	4	/	/	/	/	/	/
CC(OC(=O)CCCCCN=C1NS(=O)(=O)c2ccccc21)C(=O)Nc1cc(Cl)cc(Cl)c1 (centres undefined)	-4	-5	15*	9.7*	6	29*	4	1	17	15*	1	0
O=S(Cc1ccc(Br)cc1)Cc1nnc(SCc2c(F)cccc2Cl)n1-c1ccccc1 (centres undefined)	2	-1	4	2	2	7	/	/	/	/	/	/
O=C(Nc1cnn(Cc2ccc(F)cc2)c1)C(c1ccccc1)c1ccccc1	-2	1	14*	10*	8	23*	3	1	22*	14*	-5	0
O=S(=O)(Nc1ccc(C(O)(C(F)(F)F)C(F)(F)F)cc1)c1cccc2cccnc12	-1	3	10*	10*	-2	27*	-2	0	20*	14*	-2	-4
Cn1c(N=Nc2ccccc2)nc2ccccc21	-6	-8	8	8	12*	22*	2	0	/	/	-2	-2
CCCCOc1ccc(C(=O)Nc2ccc(N3CCN(C)CC3)cc2)cc1	-3	-2	-3	1	3	-1	/	/	/	/	/	/
O=C(NCc1cccs1)c1ccc([N+](=O)[O-])cc1	-7	-2	6	10.0*	12*	24*	-1	0	/	/	-9	-6
CC(C)C[C@H](NC(=O)c1[nH]cnc1C(=O)N[C@@H](C)C(=O)OC(C)(C)C)C(=O)OC(C)(C)C	-4	-2	25*	8	11*	40*	6	1	33*	19*	5	-6
CCOc1ccc(N2CC(C(=O)Nc3cccc(S(=O)(=O)N4CCCCC4)c3)CC2=O)cc1 (centres undefined)	-6	-7	5	11*	7	22*	1	0	/	/	-8	-5
O=C(CCNc1cc(Cl)cc(Cl)c1)c1cccs1	-2	-9	7	13*	5	22*	6	2	/	/	11*	4
O=C(NCCc1ccccc1)OCc1cn(Cc2cc(F)ccc2F)nn1	4	2	-5	-5	-6	-2	/	/	/	/	/	/
